The list is not random: actives were taken first. Their share in the collection is about 1.2%.
Diaph inh CS – inhibits diaphorase or chemically oxidizes, flagging diaphorase assay artifacts | AID 1217 | 190,000 tested, 0.69% active | inhibition, % at 20 µM | diaphorase resazurin-to-resorufin fluorescence, NADH, 16 min; bacterial (C. kluyveri) enzyme, not human;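 active means primary screen inhibition at 20 µM above a set limit, cut at about 50% in these data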;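 further: plate controls were DMSO with full reaction for no effect and wells lacking NADH for full effect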
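Test system: Clostridium kluyveri diaphorase enzyme / Quantity: diaphorase at 0.14 U/mL in enzyme working solution / Incubation: 16-min room-temperature incubation before reading / Benchmarks: NADH-free wells as positive control, DMSO-only neutral wells / Signal: resorufin fluorescence 544/590 nm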
Diaphorase act – activates diaphorase or chemically reduces, flagging diaphorase assay artifacts; 190,000 tested, 0.005% active; activation factor at 20 µM; AID 1229; Diaphorase/resazurin coupled assay, resorufin fluorescence, 16 min; stronger effect = higher value; 1 = vehicle wells, 0 = NADH-free wells;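 active means diaphorase activity raised at least twofold by the compound at 20 µM; inactive means activation factor below 2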
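Test system: Clostridium kluyveri diaphorase, purified enzyme; input: enzyme 0.07 U/mL final; buffer or medium: 50 mM HEPES pH 7.4 with 4.542 mM MgCl2, 0.005% Tween 20; also added: 0.114 mM NADH and 0.1 mM resazurin, final amounts; schedule: 16 min enzyme reaction, ambient temperature; technique: fluorescence of resorufin, 544 nm excitation, 590 nm emission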
HKDC1 inhibitor – HKDC1 (human) hexokinase inhibition. Q2TB90. recombinant HKDC1, G6PDH/diaphorase resazurin coupled fluorescence. inhibition, % at 20 µM. 340,000 tested, 0.16% active. AID 493160;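 active means inhibition above about 35% when tested at 20 µM, limit read from the data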;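 further: plate controls were DMSO wells with enzyme for no effect and DMSO wells lacking enzyme for full effect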
Target sequence (Q2TB90 whole entry, looked up): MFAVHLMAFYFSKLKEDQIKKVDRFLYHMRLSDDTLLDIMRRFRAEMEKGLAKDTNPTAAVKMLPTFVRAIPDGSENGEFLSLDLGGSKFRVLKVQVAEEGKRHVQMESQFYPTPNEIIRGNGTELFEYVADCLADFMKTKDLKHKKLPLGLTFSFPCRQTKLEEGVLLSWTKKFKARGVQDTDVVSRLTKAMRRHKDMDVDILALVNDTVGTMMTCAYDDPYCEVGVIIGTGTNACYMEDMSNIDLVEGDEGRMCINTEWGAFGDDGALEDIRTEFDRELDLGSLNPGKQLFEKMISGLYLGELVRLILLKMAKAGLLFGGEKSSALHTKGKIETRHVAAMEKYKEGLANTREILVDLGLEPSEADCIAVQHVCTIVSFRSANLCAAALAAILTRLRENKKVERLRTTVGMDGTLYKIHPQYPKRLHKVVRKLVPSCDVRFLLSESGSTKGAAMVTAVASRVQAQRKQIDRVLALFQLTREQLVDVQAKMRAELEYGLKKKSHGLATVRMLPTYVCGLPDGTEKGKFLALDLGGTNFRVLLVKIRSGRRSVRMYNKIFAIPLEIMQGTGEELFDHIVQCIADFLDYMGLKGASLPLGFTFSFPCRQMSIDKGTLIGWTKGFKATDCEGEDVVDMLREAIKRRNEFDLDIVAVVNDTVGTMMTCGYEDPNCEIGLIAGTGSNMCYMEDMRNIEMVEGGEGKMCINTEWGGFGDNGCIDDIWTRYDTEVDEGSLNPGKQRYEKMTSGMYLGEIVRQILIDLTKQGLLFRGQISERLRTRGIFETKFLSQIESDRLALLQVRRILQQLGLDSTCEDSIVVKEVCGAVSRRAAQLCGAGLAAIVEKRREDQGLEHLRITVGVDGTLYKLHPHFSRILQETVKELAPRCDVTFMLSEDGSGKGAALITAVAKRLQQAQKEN
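Assay system – recombinant HKDC1 (HK5) hexokinase enzyme, produced in-house · Input – HKDC1 at 5 µg/mL · Reagent – glucose plus 1 mM ATP as hexokinase substrates · Timing – 90 min reaction incubation at room temperature, dark · Measured by – G6PDH/diaphorase-coupled fluorescence, 1 mM NADP, 100 µM resazurin, 525/613 nm · Benchmarks – DMSO-enzyme wells negative, buffer-substituted wells positive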
PfGluPho inh – PfG6PD (Plasmodium falciparum) enzyme inhibition | PfGluPho enzyme, NADPH resazurin-diaphorase fluorescence | inhibition, % at 20 µM | 350,000 tested, 0.78% active | AID 504690;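 active means inhibition reaching at least a set limit at 20 µM in the primary screen, cut at about 59% in these data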;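 further: 0% = DMSO wells with substrate and 100% = DMSO wells lacking glucose-6-phosphate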
G6PDH CS – L. mesenteroides G6PDH inhibition counter-screen. Purified L. mesenteroides G6PDH, diaphorase/resazurin coupled fluorescence, 45 min. 200,000 tested, 0.12% active. inhibition, % at 5 µM; in the data active means inhibition above about 50%
PfG6PD confirm – confirmation of Plasmodium falciparum G6PD inhibitors | 2,400 tested, 34% active | recombinant PfGluPho, NADPH-diaphorase-resazurin fluorescence | inhibition, % at 20 µM | shares compounds with PfGluPho inh;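 active means inhibition of at least 50% at 20 µM in any single replicate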;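 further: 0% = DMSO with substrate and 100% = DMSO lacking glucose-6-phosphate substrate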
Diaph ctr 10uM – counter-screen for P. falciparum G6PD inhibitors: diaphorase inhibitors, oxidizers | shares compounds with PfGluPho inh | diaphorase-coupled resazurin reduction, fluorescence, NADPH 10 uM | inhibition, % at 20 µM | 820 tested, 39% active | AID 504862;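 active means average inhibition reaching 50% or more with the compound at 20 µM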;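 further: resorufin red fluorescence formed as diaphorase reduces resazurin using NADPH; 0% = DMSO with enzyme and 100% = DMSO without enzyme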
Diaphorase 30uM – counter-screen for P. falciparum G6PD inhibitors: diaphorase inhibitors, oxidizers | shares compounds with PfGluPho inh | Diaphorase/resazurin coupled assay, resorufin fluorescence, 30 uM NADPH | AID 504863 | inhibition, % at 20 µM | 820 tested, 29% active;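 active means inhibition averaging 50% or more, tested at 20 µM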;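 further: 0% = DMSO with enzyme and 100% = DMSO wells lacking diaphorase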
* = called active by the depositor; x = no result shown.

SMILES	Diaph inh CS	Diaphorase act	HKDC1 inhibitor	PfGluPho inh	G6PDH CS	PfG6PD confirm	others
Cc1ccc(NC(=O)CSc2ccccc2)cc1S(=O)(=O)N1CCCCC1	x	x	0	7	x	x
Cc1[nH][nH]c(=O)c1C(c1ccc(-c2cccc(C(=O)O)c2)o1)c1c(C)[nH][nH]c1=O	26	0.7	-2	19	24	x
CN(CC(=O)Nc1ccccc1Cl)C(=O)COC(=O)/C=C/c1cccc(C(F)(F)F)c1	x	x	-1	79*	x	29
COc1cccc(-n2c(=S)sc3c(=O)n(-c4ccccc4OC)c(=S)[nH]c32)c1	18	0.8	-2	39	10	x
Oc1cc(-n2cccn2)c(O)cc1-n1cccn1	x	x	2	102*	x	86*	Diaph ctr 10uM=36;Diaphorase 30uM=0
COc1ccccc1CN(Cc1nc2ccccc2c(=O)[nH]1)S(=O)(=O)c1ccc2ccccc2c1	20	0.8	-3	59*	-5	4
CCNc1cc2c(cc1O)CCC1C2CCC2(C)C(O)CCC12 (stereo unspecified)	x	x	2	80*	x	50*	Diaph ctr 10uM=-7;Diaphorase 30uM=-8
Nn1cnnc1N/N=C\c1ccc(-c2ccccc2[N+](=O)[O-])o1	88*	0.1	-2	81*	19	53*	Diaph ctr 10uM=74*;Diaphorase 30uM=57*
Cc1sc(NC(=O)Nc2ccccc2)c(C(N)=O)c1C	17	0.8	3	74*	1	27
Cc1ccc(C(=O)/C=C/N(C)C)o1	10	0.9	-6	0	5	x
Nc1cc(C(F)(F)F)ccc1-n1cccc1	-16	1.2	-10	1	16	x
COc1cc(-c2nnc(CSc3nnc(Nc4ccc(C(C)C)cc4)s3)o2)cc(OC)c1OC	10	0.9	-6	17	-16	x
COc1ccc2nc(C)cc(SCC(=O)N/N=C/c3ccccc3)c2c1	9	0.9	-6	59	3	11
CC(=O)Nc1nn(C)c2nc3ccc(C)cc3cc12	x	x	5	0	x	x
CCC(C)(C)n1nnnc1C(c1ccc2ncccc2c1)N1CCN(c2ccc(O)cc2)CC1 (stereo unspecified)	x	x	8	46	x	35
O=[N+]([O-])c1nn(-c2ccccc2)[n+]([O-])c1N1CCN(c2ccccc2F)CC1	4	1	-6	1	2	x
O=C(COC(=O)c1cnccn1)c1ccc([N+](=O)[O-])cc1	x	x	-4	79*	x	68*	Diaph ctr 10uM=7;Diaphorase 30uM=-17
Nc1c(O)cccc1C(=O)O	x	x	21	108*	x	80*	Diaph ctr 10uM=0;Diaphorase 30uM=0
CN(C)C=Nc1ccc2nc3c(cc2c1)[nH]c1ccccc13	x	x	19	80*	x	54*	Diaph ctr 10uM=37;Diaphorase 30uM=45
O=S(=O)(Nc1cccc2ccccc12)c1cccs1	x	x	5	34	x	x
Fc1ccc(C2C3=C(Nc4ncnn42)c2ccccc2OC3c2ccncc2)cc1 (stereo unspecified)	34	0.7	5	61*	0	21
COCCn1c(/C=C/c2ccccc2)nc2ccccc21	10	0.9	0	44	-8	x
Cc1ccc(C)c(NC(=S)N2CCC(C(=O)c3ccc(F)cc3)CC2)c1	x	x	x	2	x	x
CC1(c2ccc([N+](=O)[O-])cc2)Nc2ccccc2S1 (stereo unspecified)	x	x	5	72*	x	-2
CN(C)c1cccc2c1C(=O)c1ccccc1C2=O	28	0.7	7	2	29	x
SMILES	Diaph inh CS	Diaphorase act	HKDC1 inhibitor	PfGluPho inh	G6PDH CS	PfG6PD confirm	others
Cc1ccc2[nH]c(=O)c3cc(C(=O)N(CCCOC(C)C)Cc4ccco4)sc3c2c1	44	0.6	5	17	-3	x
Cc1cccc(-n2ncc3c(NC4CCCCC4)ncnc32)c1	6	0.9	2	66*	-1	7
CN=c1nc(-c2ccccc2)n(-c2ccccc2)s1	x	x	5	121*	x	111*	Diaph ctr 10uM=-12;Diaphorase 30uM=3
CCOC(=O)C1(CCc2ccccc2)CCN(Cc2cccc3nccnc23)CC1	6	0.9	-5	7	15	x
O=C(CBr)c1ccc([N+](=O)[O-])c(CS(=O)(=O)c2ccc(Cl)cc2)c1	x	x	2	80*	x	74*	Diaph ctr 10uM=30;Diaphorase 30uM=16
CC(SCC(=O)Nc1ccccc1)c1nc2ccccc2c(=O)[nH]1 (stereo unspecified)	x	x	4	60*	x	51*	Diaph ctr 10uM=42;Diaphorase 30uM=36

Screening data deposited in PubChem by Sanford-Burnham Center for Chemical Genomics.
